Reference: ChEMBL document CHEMBL4334468, “Exploring Mitochondria-Mediated Intrinsic Apoptosis by New Phytochemical Entities: An Explicit Observation of Cytochrome c Dynamics on Lung and Melanoma Cancer Cells” (J Med Chem, 2019)
Activity calls are given as the source filed them. No cut-off for these calls is given here.

Assays:
[1] = tested on: A549; assay: Inhibition of colony formation in human A549 cells at 1 nM by crystal violet staining based assay; type: functional, cell-based
[2] = tested on: A-375; assay: Suppression of cell number in human A375 cells at 20 uM by phase contrast microscopy; type: functional, cell-based
[3] = tested on: A549; assay: Cytotoxicity in human A549 cells assessed as reduction in cell viability incubated for 24 hrs by MTT assay; type: functional, cell-based; conditions: Homo sapiens, A549, 24 h; read-out: IC50
Summary of the method: (§1)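 MTT viability assay on A375 melanoma, A549 lung adenocarcinoma and WI-38 normal lung fibroblast cells after 24 and 48 h treatment. IC50 values are in µM, expressed as mean ± SD.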

[4] = tested on: A-375; assay: Induction of cell cycle arrest in human A375 cells assessed as accumulation at S phase at 10 nM by propodium iodide staining based flow cytometric analysis; type: functional
Summary of the method: (§2)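 DNA was stained with propidium iodide and analysed by flow cytometry. Histograms give the fraction of cells in G0/G1, S and G2/M phases.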

[5] = tested on: A549; assay: Induction of apoptosis in human A549 cells assessed as cytochrome-c release after 3 to 4 hrs by Raman spectral imaging analysis; type: functional, cell-based
[6] = tested on: A549; assay: Induction of mitochondrial membrane potential changes in human A549 cells at 1 uM by JC1 staining based fluorimetry; type: functional, cell-based
Summary of the method: (§3)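 Mitochondrial membrane potential was assessed with the ratiometric dye JC1. Depolarization appears as lower red and higher green fluorescence, and the red/green intensity ratio was quantified.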

[7] = tested on: A549; assay: Induction of apoptosis in human A549 cells assessed as induction of nuclear changes with DNA fragmentation at 1 uM by Hoechst 33342 nuclear staining based assay; type: functional, cell-based
Summary of the method: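 Hoechst 33342 nuclear staining of treated A549 or A375 cells. Nuclear condensation and fragmentation were examined by fluorescence microscopy against untreated control.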

[8] = tested on: A549; assay: Induction of apoptosis related protein expression in human A549 cells assessed as increase in p21 expression at 20 uM incubated for 12 hrs by apoptosis antibody array; type: functional, cell-based
[9] = tested on: A549; assay: Induction of apoptosis in human A549 cells at 1 uM by APOP assay; type: functional, cell-based
Summary of the method: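 APOPercentage dye uptake in treated A549 cells, which stain purple-red in early apoptosis when phosphatidylserine is translocated. Accumulated dye was then quantified against unstained untreated controls.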

[10] = tested on: A549; assay: Induction of intracellular ROS generation in human A549 cells by DCFDA dye based fluorescence assay relative to control; type: functional, cell-based
Summary of the method: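 Intracellular ROS in A549 cells was measured with the DCFDA probe over 1-100 µM, with paclitaxel as positive control. Readout is fold change in fluorescence intensity relative to untreated control.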

[11] = tested on: A549; assay: Induction of apoptosis related protein expression in human A549 cells assessed as increase in p53 expression at 20 uM incubated for 12 hrs by apoptosis antibody array; type: functional, cell-based
[12] = tested on: A549; assay: Induction of apoptosis in human A549 cells assessed as cytochrome-c release after 4 to 12 hrs by spectrophotometry; type: functional, cell-based
[13] = tested on: A-375; assay: Induction of apoptosis in human A375 cells at 1 uM incubated for 24 hrs by FITC-Annexin V staining based assay (reference value: 0.03 +/- 0.9%); type: functional
[14] = tested on: A-375; assay: Induction of DNA fragmentation in human A375 cells after 4 hrs by agarose gel electrophoresis; type: functional, cell-based
[15] = tested on: A549; assay: Induction of DNA fragmentation in human A549 cells after 3 hrs by chemometec-DNA fragmentation assay relative to control; type: functional
[16] = tested on: A-375; assay: Antimetastatic activity in human A375 cells assessed as reduction in cell invasion at 10 nM by crystal violet staining based transwell chamber assay; type: functional
Summary of the method: (§4)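 Invasion was measured in a transwell chamber, with cells moving across Matrigel toward the lower chamber. Invaded cells were imaged and quantified against untreated control.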

[17] = tested on: A549; assay: Antimetastatic activity in human A549 cells assessed as reduction in cell invasion at 10 nM by crystal violet staining based transwell chamber assay; type: functional; summary of the method: as §4
[18] = Antioxidant activity at 1 to 1000 ug/ml incubated for 90 mins by FRAP assay; type: functional
[19] = tested on: A-375; assay: Induction of morphological changes in human A375 cells at 20 uM by phase contrast microscopy; type: functional, cell-based
[20] = tested on: A549; assay: Induction of morphological changes in human A549 cells assessed as induction of membrane breakage, blebbing and leakage of intracellular components at 1 uM by atomic force microscopy; type: functional, cell-based
[21] = tested on: A549; assay: Induction of apoptosis in human A549 cells assessed as increase in caspase-8 levels at 1 uM incubated for 12 hrs by spectrofluorometry; type: functional, cell-based
[22] = tested on: A549; assay: Suppression of cell number in human A549 cells at 20 uM by phase contrast microscopy; type: functional, cell-based
[23] = tested on: A549; assay: Antimetastatic activity in human A549 cells assessed as reduction in cell migration at 10 nM by crystal violet staining based transwell chamber assay; type: functional
Summary of the method: (§5)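 Transwell chamber migration assay. Cells migrating to the lower side were imaged and quantified against untreated control.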

[24] = tested on: A549; assay: Induction of apoptosis related protein expression in human A549 cells assessed as increase in CD40 expression at 20 uM incubated for 12 hrs by apoptosis antibody array; type: functional, cell-based
[25] = tested on: A-375; assay: Induction of GSH depletion in human A375 cells by fluorimetry; type: functional, cell-based
[26] = tested on: A-375; assay: Induction of mitochondrial membrane potential changes in human A375 cells at 1 uM by JC1 staining based fluorimetry; type: functional, cell-based; summary of the method: as §3
[27] = tested on: A-375; assay: Antimetastatic activity in human A375 cells assessed as reduction in cell migration at 10 nM by crystal violet staining based transwell chamber assay; type: functional; summary of the method: as §5
[28] = tested on: A549; assay: Cytotoxicity in human A549 cells assessed as reduction in cell viability incubated for 48 hrs by MTT assay; type: functional, cell-based; conditions: Homo sapiens, A549, 48 h; read-out: IC50; summary of the method: as §1
[29] = tested on: A549; assay: Induction of cell cycle arrest in human A549 cells assessed as accumulation at S phase at 10 nM by propodium iodide staining based flow cytometric analysis (reference value: 25%); type: functional; summary of the method: as §2
[30] = tested on: A-375; assay: Induction of DNA damage in human A375 cells after 4 hrs by Raman spectral imaging analysis; type: functional, cell-based
[31] = tested on: A-375; assay: Inhibition of colony formation in human A375 cells at 1 nM by crystal violet staining based assay; type: functional, cell-based
[32] = tested on: A-375; assay: Antimetastatic activity in human A375 assessed as inhibition of cell migration rate at 1 nM incubated up to 24 hrs by scratch wound healing assay; type: functional, cell-based
Summary of the method: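 Scratch wound healing assay. The cell-free zone was followed over time up to 24 h, with untreated control wells as reference. Closure was quantified as migration rate.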

[33] = tested on: A-375; assay: Induction of morphological changes in human A375 cells assessed as induction of membrane breakage, blebbing and leakage of intracellular components at 1 uM by atomic force microscopy; type: functional, cell-based
[34] = tested on: A549; assay: Induction of morphological changes in human A549 cells at 20 uM by phase contrast microscopy; type: functional, cell-based
[35] = tested on: A549; assay: Cytotoxicity in human A549 cells assessed as reduction in cell proliferation at 0.001 to 100 uM incubated for 24 to 48 hrs by BrdU incorporation assay; type: functional, cell-based
Summary of the method: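 BrdU incorporation assay read colorimetrically. Absorbance of the developed colour is proportional to the BrdU incorporated into cells, taken as a measure of proliferation.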

[36] = tested on: A-375; assay: Cytotoxicity in human A375 cells assessed as reduction in cell viability incubated for 24 hrs by MTT assay; type: functional, cell-based; conditions: Homo sapiens, A-375, 24 h; read-out: IC50; summary of the method: as §1
[37] = tested on: A-375; assay: Induction of apoptosis in human A375 cells assessed as cytochrome-c release after 4 to 12 hrs by spectrophotometry; type: functional, cell-based

SMILES: COc1cc(C2Oc3cc(-c4cc(=O)c5c(O)cc(O)cc5o4)ccc3OC2/C=C2\C(=O)ON=C2c2ccc(Cl)cc2)ccc1O (configuration not stated)
- inhibition [1]: Active
- Activity [2]: Active
- IC50 [3]: 2 µM
- Activity [4]: Active
- Activity [5]: Active
- Activity [6]: Active
- Activity [7]: Active
- Activity [8]: Active
- Activity [9]: Active
- Activity [10]: Dose-dependent effect
- Activity [11]: Active
- Activity [12]: Active
- Activity [13]: 39%
- Activity [14]: Active
- Activity [15]: 14.5%
- Activity [16]: Active
- Activity [17]: Active
- Activity [18]: inactive
- Activity [19]: Active
- Activity [20]: Active
- Activity [21]: inactive
- Activity [22]: Active
- Activity [23]: Active
- Activity [24]: Active
- Activity [25]: Active
- Activity [26]: Active
- Activity [27]: Active
- IC50 [28]: 1.2 µM
- Activity [29]: 40%
- Activity [30]: Active
- inhibition [31]: Active
- Activity [32]: Active
- Activity [33]: Active
- Activity [34]: Active
- Activity [35]: Active
- IC50 [36]: 1.2 µM
- Activity [37]: Active
